These results are taken from paper PMC4010290 (Journal of Agricultural and Food Chemistry, 2014).

Structures are written as SMILES.

For assay [1], the target named is T1, Bovine serum albumin (BSA) (Bos taurus, UniProt P02769). Nature of the assay: BSA fluorescence quenching. Type of assay: binding. As to conditions: for KSV (Stern–Volmer constant, BSA fluorescence quenching): 3 μM BSA, 22 °C.
The target of assay [2] is Bovine serum albumin (BSA), Trp134 and Trp213 (Bos taurus, UniProt P02769). Nature of the assay: Time domain fluorescence lifetime of the two Trp residues of BSA. Type of assay: binding. As to conditions: for τ fluorescence lifetime Trp134 / τ fluorescence lifetime Trp213: 25 μM phenolic. Put shortly:
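BSA (3 μM final) mixed with test compound (25 μM) in 0.2 M sodium phosphate with 0.1 M NaCl at pH 3.0, 5.0 or 7.4. Samples vortexed, nitrogen-sparged 20 min, then held 1 h at 22 °C. Time-correlated single-photon counting used 250 nm LED excitation, collecting to 10000 peak counts. Biexponential decay fit gave lifetimes and amplitudes for Trp134 and Trp213.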

Assay [3] concerns the target T1, Bovine serum albumin (BSA). Put plainly: Induced circular dichroism spectra of BSA. Type of assay: binding. As to conditions: 200 μM ligand; 30 μM BSA; pH 7.4. In outline:
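BSA at 30 μM in 0.2 M sodium phosphate, pH 7.4, with test compound at 0–200 μM, dissolved from water stocks. CD recorded 355–245 nm in a 1 mm cell under dry nitrogen at 298–301 K. Settings were 12 accumulated scans, 0.5 nm pitch, 1.0 nm bandwidth and 100 nm/min. Buffer spectrum subtracted, and induced CD calculated from sample spectra by the paper's equation.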
(CD spectra are sensitive to the conformation of chiral molecules.)

For a further assay, the system named is BSA Sudlow site I. As to conditions: cited from earlier work.
A further assay deals with BSA (Bos taurus, UniProt P02769). In kind it is binding, bovine. As to conditions: pH 7.4; TB up to a 50-fold excess.
Another assay concerns BSA Sudlow site II. As to conditions: cited from earlier work.

T1 sequence (P02769 25-607): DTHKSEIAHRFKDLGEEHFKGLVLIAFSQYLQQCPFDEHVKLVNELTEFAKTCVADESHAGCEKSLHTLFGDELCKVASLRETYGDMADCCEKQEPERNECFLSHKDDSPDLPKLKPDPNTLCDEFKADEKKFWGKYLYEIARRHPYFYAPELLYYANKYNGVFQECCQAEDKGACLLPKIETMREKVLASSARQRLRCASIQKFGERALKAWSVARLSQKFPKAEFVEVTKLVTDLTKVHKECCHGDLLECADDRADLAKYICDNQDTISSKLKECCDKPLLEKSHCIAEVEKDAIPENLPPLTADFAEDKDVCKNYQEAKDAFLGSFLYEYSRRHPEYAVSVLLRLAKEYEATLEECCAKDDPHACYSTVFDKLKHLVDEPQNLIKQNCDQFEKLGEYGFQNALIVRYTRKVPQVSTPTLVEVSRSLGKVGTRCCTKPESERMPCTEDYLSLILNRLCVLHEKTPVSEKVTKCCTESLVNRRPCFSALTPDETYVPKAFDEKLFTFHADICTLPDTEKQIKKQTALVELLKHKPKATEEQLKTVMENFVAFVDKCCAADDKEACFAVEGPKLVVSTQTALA
Chain of Bovine serum albumin (BSA), Trp134 and Trp213 (P02769 25-607): as above
Chain of BSA (P02769 25-607): as above

For the compound `Oc1cc(O)c2c(c1)O[C@H](c1cc(O)c(O)c(O)c1)[C@H](O)C2` [EGC, (−)-Epigallocatechin], in assay [1], the “Apparent affinity for BSA” value was “about 10^3 M^–1”. Also, the “KSV (Stern–Volmer constant, BSA fluorescence quenching)” value is 0.30 × 10^4 M^–1 in assay [1] (pH 3.0), 0.23 × 10^4 M^–1 in assay [1] (pH 5.0) and 0.64 × 10^4 M^–1 in assay [1] (pH 7.4). The “Change of lifetime of either Trp” value in assay [2] (any pH, 25 μM) is reported as “did not change the lifetime”. For the same compound, the “τ fluorescence lifetime Trp134” value in assay [2] (pH 3.0) was 5.41 ns; in assay [2] (pH 5.0), 6.58 ns; in assay [2] (pH 7.4) it was 6.54 ns. Further, the “τ fluorescence lifetime Trp213” value was found to be 2.15 ns in assay [2] (pH 3.0), 3.04 ns in assay [2] (pH 5.0) and 2.93 ns in assay [2] (pH 7.4). The “Fluctuation of the amplitudes of the induced CD spectra” value in assay [3] is approximately 0.2 mdeg.
For `COC(=O)c1cc(O)c(O)c(O)c1` [MG, methyl gallate], the “KSV (Stern–Volmer constant, BSA fluorescence quenching)” value was 0.85 × 10^4 M^–1 in assay [1] (pH 3.0), 0.81 × 10^4 M^–1 in assay [1] (pH 5.0) and 5.4 × 10^4 M^–1 in assay [1] (pH 7.4). The “τ fluorescence lifetime Trp134” value in assay [2] (pH 3.0) came out at 5.38 ns; in assay [2] (pH 5.0), 6.49 ns; in assay [2] (pH 7.4), 6.29 ns. For the same compound, the “τ fluorescence lifetime Trp213” value in assay [2] (pH 3.0) stood at 2.11 ns; in assay [2] (pH 5.0), 2.85 ns; in assay [2] (pH 7.4), 2.06 ns. Also, the “Reduction of fluorescence lifetime of Trp213” value in assay [2] (pH 7.4 only, 25 μM) is 30%. In addition, the “Fluctuation of the amplitudes of the induced CD spectra” value in assay [3] is reported as approximately 0.2 mdeg.
Regarding `CCCCC1C(=O)N(c2ccccc2)N(c2ccccc2)C1=O` [PB, phenylbutazone], in the assay on BSA Sudlow site I, the “Association constant, Sudlow site I” value is 6.2 × 10^5 M^–1.
With `CCCCNC(=O)NS(=O)(=O)c1ccc(C)cc1` [TB, tolbutamide], the “Inhibition of EGCg binding to BSA” value on BSA is given as “did not inhibit”. The “Association constant, Sudlow site I” value with BSA Sudlow site I is given as 8.7 × 10^4 M^–1. Moreover, in the assay on BSA Sudlow site II, the “Association constant, Sudlow site II” value was 0.81 × 10^4 M^–1.
